# According to publication PMC9516706 (JACS Au, 2022):
# Columns and labels:
# [1] = tested on: A431 cells; assay: Cytotoxicity assay; assay type: cell-based, human; conditions: for Selective cytotoxicity to A431 cells: five different cell lines compared, cell viability assay
# How it was run: (§1)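 Cells were seeded in 96-well plates and grown for 24 h. Medium was then replaced with medium containing the peptide amphiphile, and cells were incubated a further 20 h. Viability was read with WST-8 reagent. Lines were HeLa, A431, MCF-7 and HepG2 cancer cells, plus MvE and HEK293 normal cells.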
# [2] = tested on: A431 cells; assay: Tyrosine kinase inhibitor assay; assay type: cell-based, human
# [3] = TEM observation of self-assembly; assay type: physicochemical; conditions: 1.0 wt % in PBS(+), stained with 2.0 wt % phosphotungstic acid, 200 kV
# How it was run: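 A carbon-supported TEM grid was dipped in a 1.0 wt % peptide amphiphile solution in PBS(+) containing Ca²⁺ and Mg²⁺. The grid was dried, negatively stained with 2.0 wt % phosphotungstic acid, and imaged at 200 kV accelerating voltage.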
# [4] = tested on: HeLa, A431, MCF-7, HepG2, MvE and HEK293 cells; assay: Cytotoxicity assay; assay type: cell-based, human; conditions: up to 0.1 wt %; four different cell lines
# How it was run: as §1
# [5] = tested on: A431 cells; assay: Apoptosis and necrosis detection; assay type: cell-based, human; conditions: C16-E4Y 0.08 wt %, 1 h, counting at least 1000 cells in CLSM images
# How it was run: (§2)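 Cells were grown on a dish for 24 h, then given medium containing test compound at 0.08 wt % for 1 h. Cells were stained with annexin V-FITC and propidium iodide using an apoptotic/necrotic/healthy cell detection kit. Staining was imaged by CLSM, with PI fluorescence marking membrane-damaged cells.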
# [6] = tested on: A431 tumor; assay: Antitumor activity in vivo, A431-xenografted nude mice; conditions: same regimen, against PBS control group, n = 6
# How it was run: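 Nude mice with A431 cells injected subcutaneously into the flank. PBS (30 μL) with 1.5 wt % test compound was injected directly into the tumour three times a week for 3 weeks, against a PBS control. Bodyweight was followed during dosing, and tumour volume was taken as longer diameter × shorter diameter² × 0.5. Mice were sacrificed 4 weeks after inoculation; n = 6.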
# [7] = Gel formation of C16-E4Y phosphorylated by tyrosine kinase; assay type: physicochemical; conditions: C16-E4Y 1 wt%, ATP 15 mM, c-Src kinase 6 µg/mL, 1× kinase buffer, 37 °C, 7 days
# [8] = tested on: A431 cells; assay: Localization of peptide amphiphiles in cells; assay type: cell-based, human; conditions: C16-E4Y 0.05 wt % with NBD-C8-E4Y 0.001 wt %, 24 h, ER-tracker and MitoRed, CLSM
# [9] = tested on: HeLa cells; assay: Apoptosis and necrosis detection; assay type: cell-based, human; conditions: C16-E4Y 0.08 wt %, 1 h, counting at least 1000 cells in CLSM images
# How it was run: as §2
# [10] = tested on: A431 cells; assay: Fluorescence recovery after photobleaching; assay type: cell-based, human; conditions: 0.08 wt% C16-E4Y for 1 h, without C16-E4Y recovery within 1 s
# [11] = tested on: HepG2 cells; assay: Detection of a peptide amphiphile phosphorylated in cells; assay type: cell-based, human; conditions: HepG2 cells cultured with 0.05 wt % C16-E4Y; medium and cell lysate
molecule,measurement,setting,value
N-palmitoyl-Glu-Glu-Glu-Glu-Phe [C16-E4F],Selective cytotoxicity to A431 cells,[1],did not exhibit selective cytotoxicity
N-palmitoyl-Glu-Glu-Glu-Glu-Ser [C16-E4S],Selective cytotoxicity to A431 cells,[1],did not exhibit selective cytotoxicity
C#Cc1cccc(Nc2ncnc3cc(OCCOC)c(OCCOC)cc23)c1 [erlotinib],Effect of EGFR inhibitor on the cytotoxicity of C16-E4Y,[2],alleviated the cytotoxicity
N-capryloyl-Glu-Glu-Glu-Glu-Tyr [C8-E4Y],Self-assembly morphology by TEM,[3],did not form any self-assembly body
same,Cytotoxicity toward all cell lines tested,[4],did not show cytotoxicity
N-palmitoyl-Glu-Glu-Glu-Glu [C16-E4],Selective cytotoxicity to A431 cells,[1],did not exhibit selective cytotoxicity
N-palmitoyl-Glu-Glu-Glu-Glu-Tyr [C16-E4Y],Cells in early apoptosis,[5],15.4%
same,Bodyweight of treated mice,[6],comparable to those of the control group
same,Gelation after incubation with a tyrosine kinase and ATP,[7],partially gelated
same,Cytotoxicity toward A431 cells compared with the other cell lines,"[1]; 0.05 wt %, 20 h incubation, WST-8, five replicates",remarkably higher cytotoxicity
same,Dose dependence of cytotoxicity,"[1]; A431 cells, Figure 3b",dose-dependent
same,Self-assembly morphology by TEM,[3],nanosized strings several hundred nanometers in length
same,Intracellular localization,[8],accumulated on ER selectively
same,Cells in early apoptosis,[9],0.4%
same,Fluorescence recovery of ER-tracker after photobleaching,[10],recovered relatively slowly
same,Intracellular phosphorylation (C16-E4pY by MALDI-TOF/MS),[11],not detected
N-lauroyl-Glu-Glu-Glu-Glu-Tyr [C12-E4Y],Self-assembly morphology by TEM,[3],formed only a few isolated short fibers
same,Cytotoxicity toward all cell lines tested,[4],did not show cytotoxicity
